Laboratory results as given in ChEMBL document CHEMBL4715759, “Synthesis, biological evaluation and molecular modeling study of thiadiazolo[3,2-a][1,3]diazepine analogues of HIE-124 as a new class of short acting hypnotics” (Eur J Med Chem, 2016).
Activity calls are given as the source filed them. No cut-off for these calls is given here.

How the values were obtained:
Mus musculus [1] = experiment: Hypnotic activity in mouse assessed as duration of sleep time at 0.05 mmol/Kg, ip in presence of 0.06 mmole/kg thiopenetal by righting reflex; assay type: functional
In short: (§1)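 Mice received a test compound (0.03–0.06 mmol/kg) together with thiopental sodium (0.06 mmol/kg), both i.p. Vehicle was DMSO (up to 1 ml/kg), or 0.25% aqueous sodium carboxymethylcellulose suspension for larger doses (up to 10 ml/kg). Each mouse was kept under a 30-cm glass funnel and watched visually and on video. Sleep onset was timed. Duration ended when the righting reflex was regained 3 times within one minute. n=6.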

Mus musculus [2] = experiment: Hypnotic activity in mouse assessed as onset of sleep time at 0.06 mmol/Kg, ip in presence of 0.06 mmole/kg thiopenetal by righting reflex; assay type: functional; in short: as §1
Mus musculus [3] = experiment: Hypnotic activity in mouse assessed as onset of sleep time at 0.05 mmol/Kg, ip in presence of 0.06 mmole/kg thiopenetal by righting reflex; assay type: functional; in short: as §1
Mus musculus [4] = experiment: Hypnotic activity in mouse assessed as duration of sleep time at 0.4 mmol/Kg, ip by righting reflex; assay type: functional
In short: (§2)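 Mice were first checked for an intact righting reflex. Single i.p. doses of 0.2–2 mmol/kg were given in DMSO (up to 1 ml/kg), or as a 0.25% aqueous carboxymethylcellulose suspension (up to 10 ml/kg) for larger doses, with vehicle controls. Each mouse was placed under a 30-cm glass funnel and monitored visually and by video. Onset of sleep was timed. Duration ended at regain of the righting reflex 3 times within 1 min. Minimal effective dose recorded; n=6.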

[5] = Therapeutic Index, ratio of LD50 of Toxicity in iv dosed mouse to minimum effective hypnotic dose in mouse; assay type: organism-based; settings: in vivo, read-out: TI
Mus musculus [6] = experiment: Hypnotic activity in mouse assessed as duration of sleep time at 0.06 mmol/Kg, ip in presence of 0.06 mmole/kg thiopenetal by righting reflex; assay type: functional; in short: as §1
Mus musculus [7] = experiment: Hypnotic activity in mouse assessed as onset of sleep time at 0.4 mmol/Kg, ip by righting reflex; assay type: functional; in short: as §2
Mus musculus [8] = experiment: Hypnotic activity in mouse assessed as onset of sleep time at 0.03 mmol/Kg, ip in presence of 0.06 mmole/kg thiopenetal by righting reflex; assay type: functional; in short: as §1
Mus musculus [9] = experiment: Hypnotic activity in mouse assessed as duration of sleep time at 0.03 mmol/Kg, ip in presence of 0.06 mmole/kg thiopenetal by righting reflex; assay type: functional; in short: as §1
Mus musculus [10] = experiment: Hypnotic activity in mouse assessed as duration of sleep time at 1 mmol/Kg, ip by righting reflex; assay type: functional; in short: as §2
Mus musculus [11] = experiment: Hypnotic activity in mouse assessed as onset of sleep time at 1 mmol/Kg, ip by righting reflex; assay type: functional; in short: as §2
Mus musculus [12] = experiment: Hypnotic activity in mouse assessed as duration of sleep time at 0.2 mmol/Kg, ip by righting reflex; assay type: functional
In short: (§3)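 Mice screened for intact righting reflex, then dosed i.p. (0.2–2 mmol/kg range; DMSO up to 1 ml/kg, or larger doses suspended in 0.25% aqueous Na-CMC up to 10 ml/kg). Each mouse was held under a 30-cm glass funnel and monitored visually and by video. Onset was recorded at loss of righting reflex. Sleep ended when the reflex was regained 3 times within one minute. n=6.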

Mus musculus [13] = experiment: Hypnotic activity in mouse assessed as onset of sleep time at 0.2 mmol/Kg, ip by righting reflex; assay type: functional; in short: as §3
Mus musculus [14] = experiment: Hypnotic activity in mouse assessed as duration of sleep time at 0.8 mmol/Kg, ip by righting reflex; assay type: functional; in short: as §2
Mus musculus [15] = experiment: Hypnotic activity in mouse assessed as onset of sleep time at 0.8 mmol/Kg, ip by righting reflex; assay type: functional; in short: as §2
Mus musculus [16] = experiment: Hypnotic activity in mouse assessed as onset of sleep time at 1.6 mmol/Kg, ip by righting reflex; assay type: functional; in short: as §2
Mus musculus [17] = experiment: Hypnotic activity in mouse assessed as duration of sleep time at 1.6 mmol/Kg, ip by righting reflex; assay type: functional, organism-based; in short: as §2

Question: What does the source list for `O=C1CCCN2N=C(c3ccccc3)SC2=N1`?
Answer: Time (Mus musculus [1]): 5 min; Time (Mus musculus [2]): 7.5 min; Time (Mus musculus [3]): 15 min; Time (Mus musculus [4]): 94.8 min; selectivity ratio [5]: 6.62; Time (Mus musculus [6]): 62.5 min; Time (Mus musculus [7]): 6.4 min

Question: For `O=C1CCCN2N=C(c3ccc(Br)cc3)SC2=N1`, which Activity (Mus musculus [4]) is on record?
Answer: inactive

Question: What about the selectivity ratio [5] of the same molecule?
Answer: 1.5

Question: And the Time (Mus musculus [7])?
Answer: 43.4 min

Question: And the Time (Mus musculus [8])?
Answer: 3.1 min

Question: What about the Time (Mus musculus [9]) of the same molecule?
Answer: 75 min

Question: With `CC1=NN2CCCC(=O)N=C2S1` as the molecule, how does the Time (Mus musculus [10]) read?
Answer: 6 min

Question: What about the selectivity ratio [5] of the same molecule?
Answer: 3.55

Question: What about the Time (Mus musculus [11]) of the same molecule?
Answer: 25 min

Question: For `CCCC(C)C1(CC)C(=O)[N-]C(=S)NC1=O.[Na+]` (centres undefined) [THIOPENTAL SODIUM], which selectivity ratio [5] is on record?
Answer: 6.1

Question: And the Time (Mus musculus [12])?
Answer: 45 min

Question: What about the Time (Mus musculus [13]) of the same molecule?
Answer: 2 min

Question: Which results are given for `O=C1CCCN2N=C(C(F)(F)F)SC2=N1`?
Answer: Time (Mus musculus [14]): 14 min; selectivity ratio [5]: 3.32; Time (Mus musculus [15]): 14 min

Question: For `Cc1ccc(C2=NN3CCCC(=O)N=C3S2)cc1`, which Time (Mus musculus [16]) is on record?
Answer: 20 min

Question: What about the selectivity ratio [5] of the same molecule?
Answer: 1.25

Question: And the Activity (Mus musculus [17])?
Answer: inactive
